How the values were obtained:
[1] = Human plasma albumin binding in pH 7.4 at RT; format: ADME, cell-free
Method in brief: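 Binding to human plasma protein, mainly albumin, was measured by analytical HPLC with UV detection. The assay ran in pH 7.4 buffer at room temperature, and the result was reported as percent protein bound.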

[2] = target: Human immunodeficiency virus type 1 integrase (Human immunodeficiency virus 1, UniProt Q7ZJM1); assay: Inhibition of strand transfer for HIV-1 integrase
[3] = tested on: Human immunodeficiency virus; assay: Antiviral activity in presence of 10% FBS against HIV-1 replication in cells; format: functional, Human immunodeficiency virus 1; settings: read-out: CIC95
[4] = tested on: Human immunodeficiency virus; assay: Antiviral activity in presence of 50% NHS against HIV-1 replication in cells; format: functional, Human immunodeficiency virus 1; settings: read-out: CIC95

Sequence of Human immunodeficiency virus type 1 integrase (Q7ZJM1 whole entry): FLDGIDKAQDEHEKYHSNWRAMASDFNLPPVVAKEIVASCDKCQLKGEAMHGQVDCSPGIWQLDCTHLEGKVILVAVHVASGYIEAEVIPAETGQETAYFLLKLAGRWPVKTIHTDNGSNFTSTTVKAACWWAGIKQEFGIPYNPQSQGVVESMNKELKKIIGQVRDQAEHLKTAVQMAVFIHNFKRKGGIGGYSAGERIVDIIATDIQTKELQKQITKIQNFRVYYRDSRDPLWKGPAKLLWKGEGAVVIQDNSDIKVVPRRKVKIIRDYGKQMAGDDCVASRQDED

Compound | Activity [1] [%] | IC50 [2] [nM] | IC95 ([3]; Human immunodeficiency virus 1) [nM] | IC95 ([4]; Human immunodeficiency virus 1) [nM] | IC95 [3] [nM] | IC95 [4] [nM]
O=C(NCc1ccc(F)cc1)c1ncc2cccnc2c1O | 99.2 | 32.8 | 1250 | 5000 |  | 
CN1C(=O)CC(c2nc(C(=O)NCc3ccc(F)cc3)c(O)c3ncccc23)N(C)C1=O (racemic) | 94.3 | 8.7 |  |  | 18.6 | 60.7
O=C1CC(c2nc(C(=O)NCc3ccc(F)cc3)c(O)c3ncccc23)NC(=O)N1 (racemic) | 92.1 | 10 |  |  | 53.7 | 55.7
CN1C(=O)CC(c2nc(C(=O)NCc3ccc(F)cc3)c(O)c3ncccc23)NC1=O (racemic) |  | 12.8 | 31.3 | 62.5 |  | 
CN1C(=O)NC(=O)CC1c1nc(C(=O)NCc2ccc(F)cc2)c(O)c2ncccc12 (racemic) |  | 12.5 | 15.6 | 15.6 |  | 
CN1C(=O)CC(c2nc(C(=O)NCc3ccc(F)cc3)c(O)c3ncccc23)N(C)C1=O (single isomer, unassigned; (+)) | 96 | 11.3 |  |  | 41.7 | 166.7
O=C1CC(c2nc(C(=O)NCc3ccc(F)cc3)c(O)c3ncccc23)NC(=O)N1 (single isomer, unassigned; (+)) |  | 11 |  |  | 93.8 | 93.8
CN1C(=O)CC(c2nc(C(=O)NCc3ccc(F)cc3)c(O)c3ncccc23)N(C)C1=O (single isomer, unassigned; (-)) | 95 | 35 |  |  | 20.1 | 40.2
O=C1CC(c2nc(C(=O)NCc3ccc(F)cc3)c(O)c3ncccc23)NC(=O)N1 (single isomer, unassigned; (-)) |  | 13.3 |  |  | 125 | 125
CN1C(=O)CC(c2nc(C(=O)NCc3ccc(F)cc3)c(O)c3ncccc23)N(C)C1=O (stereo in doubt; 14) | 97.8 | 27.5 |  |  | 250 | 1000
